Experimental data as given in ChEMBL document CHEMBL1147668, “New 2-alkylidene 1alpha,25-dihydroxy-19-norvitamin D3 analogues of high intestinal activity: synthesis and biological evaluation of 2-(3'-alkoxypropylidene) and 2-(3'-hydroxypropylidene) derivatives” (J Med Chem, 2006).
“And” between values parts separate entries of the source, which are not always exact repeats. Equal entries are not always repeated. The source made the active and inactive calls. The calls are words filed in the database; no cut-off is given here.

Experiments:
[1] = test system: Rattus norvegicus; assay: Calcium mobilization in vitamin D deficient ip dosed Sprague-Dawley rat bone; type: functional, organism-based
Method in brief: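 Rats depleted of vitamin D and kept on 0.02% Ca diet; four consecutive daily ip doses in 0.1 mL 1,2-propanediol/ethanol (95:5). Serum drawn 24 h after last dose; calcium by atomic absorption with 0.1% lanthanum chloride; rise in serum calcium taken as bone calcium mobilization.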

[2] = test system: Rattus norvegicus; assay: Calcium mobilization in vitamin D deficient ip dosed Sprague-Dawley rat
[3] = target: T1, Vitamin D3 receptor (Rattus norvegicus) (UniProt P13053); assay: Induction of vitamin D mediated transactivation in rat ROS17/2.8 cell luciferase assay; type: functional
T1 sequence (whole entry): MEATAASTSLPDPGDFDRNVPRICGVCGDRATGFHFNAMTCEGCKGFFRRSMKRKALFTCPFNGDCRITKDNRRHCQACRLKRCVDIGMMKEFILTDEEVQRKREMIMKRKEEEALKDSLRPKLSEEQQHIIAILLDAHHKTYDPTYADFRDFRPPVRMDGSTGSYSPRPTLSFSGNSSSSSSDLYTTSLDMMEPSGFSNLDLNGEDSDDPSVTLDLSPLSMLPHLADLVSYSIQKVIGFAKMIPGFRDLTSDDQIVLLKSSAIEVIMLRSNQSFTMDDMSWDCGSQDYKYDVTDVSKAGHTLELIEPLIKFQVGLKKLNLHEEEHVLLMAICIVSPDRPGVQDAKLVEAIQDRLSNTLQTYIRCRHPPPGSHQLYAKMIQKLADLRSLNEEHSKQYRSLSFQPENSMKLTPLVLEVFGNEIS
Method in brief: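 ROS 17/2.8 cells stably carrying a 24-hydroxylase promoter-luciferase reporter were dosed over a concentration range. Luciferase was measured by luminometer 16 h later.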

[4] = test system: Mus musculus; assay: Increase of calcium level in po dosed CD1 mouse serum; type: functional, organism-based
Method in brief: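 Female CD-1 mice, 6-7 weeks, on 0.47% Ca diet, acclimated 5-7 days. Single gastric gavage dose formulated in Neobee oil with 5% ethanol at 4 mL/kg. Serum calcium measured by atomic absorption at several timepoints after dosing, including day 3.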

[5] = target: T2, Vitamin D3 receptor (Homo sapiens) (UniProt P11473); assay: Induction of differentiation of human HL60 promyelocytes to monocytes; type: functional
T2 sequence (whole entry): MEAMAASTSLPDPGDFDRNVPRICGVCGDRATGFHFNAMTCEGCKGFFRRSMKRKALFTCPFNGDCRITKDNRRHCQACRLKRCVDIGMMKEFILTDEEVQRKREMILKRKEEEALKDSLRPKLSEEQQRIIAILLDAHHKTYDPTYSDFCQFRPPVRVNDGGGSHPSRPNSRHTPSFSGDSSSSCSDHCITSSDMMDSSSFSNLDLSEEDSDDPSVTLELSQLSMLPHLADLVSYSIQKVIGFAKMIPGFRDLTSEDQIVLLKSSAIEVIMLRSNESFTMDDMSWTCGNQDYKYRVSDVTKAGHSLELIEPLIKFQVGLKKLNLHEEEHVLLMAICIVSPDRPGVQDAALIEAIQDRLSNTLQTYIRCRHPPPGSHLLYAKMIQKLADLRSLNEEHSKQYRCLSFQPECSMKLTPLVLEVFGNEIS

| ED50 [3] [nM] | ED50 [5] | Compound | Activity [1] | Activity [2] | Activity [4] |
| --- | --- | --- | --- | --- | --- |
| 0.0065 | – | C[C@@H](CCCC(C)(C)O)C1CCC2/C(=C/C=C3C[C@@H](O)C(=CCCO)[C@H](O)C3)CCC[C@@]21C (stereo partly drawn) | Active | Active | – |
| 0.042 | 3 nM and 1.3 nM | C[C@H](CCCC(C)(C)O)C1CCC2/C(=C/C=C3C[C@@H](O)C(=CCCO)[C@H](O)C3)CCC[C@@]21C (stereo partly drawn) | Active | Active | Active |
| 3.8 | 4.7 nM | COCOCCC=C1[C@H](O)CC(=C/C=C2\CCC[C@@]3(C)C2CCC3[C@H](C)CCCC(C)(C)O)C[C@H]1O (stereo partly drawn) | Active | Active | Active |
